Published values of several laboratories.
Lines come from different studies, so protocols differ.
Organism: Severe acute respiratory syndrome coronavirus 2

SMILES	assay	system	conditions	measurement	result
CC(/C=C/C=C(\C)c1cc(C(C)(C)C)cc(C(C)(C)C)c1)=C\C(=O)O	viral replication, inhibitor	Vero C1008	1 µM	inhibition	61.6%
C=C1[C@H](CO)[C@@H](O)C[C@@H]1n1cnc2c(=O)[nH]c(N)nc21	viral replication, inhibitor	Huh-7	–	IC50	42 nM
CCC(CC)COC(=O)[C@H](C)N[P@](=O)(OC[C@H]1O[C@@](C#N)(c2ccc3c(N)ncnn23)[C@H](O)[C@@H]1O)Oc1ccccc1	viral replication, inhibitor	Vero C1008	–	EC50	< 100000 nM
CCC(CC)COC(=O)[C@H](C)N[P@](=O)(OC[C@H]1O[C@@](C#N)(c2ccc3c(N)ncnn23)[C@H](O)[C@@H]1O)Oc1ccccc1	viral replication, inhibitor, qPCR	Vero C1008	48 h	EC90	7050 nM
CCCN(CCC)CCc1ccc(OC)c(OCCc2ccccc2)c1	viral replication	Vero C1008	–	IC50	3890 nM
N#Cc1ccc2[nH]cc(CCCCN3CCN(c4ccc5oc(C(=N)Cl)cc5c4)CC3)c2c1	viral replication, inhibitor	Huh-7	–	IC50	> 2000 nM
CN1CCN(C2=Nc3ccccc3Oc3ccc(Cl)cc32)CC1	viral replication, inhibitor	Vero C1008	–	IC50	11500 nM
CN[C@@H](C)C(=O)N[C@H](C(=O)N1CCC[C@H]1C(=O)Nc1sc(-c2ncco2)nc1-c1ccccc1)C1CCCCC1	viral replication, inhibitor	Vero C1008	1 µM	inhibition	42.2%
OCCOCCN1CCN(C(c2ccccc2)c2ccc(Cl)cc2)CC1 (stereo not shown)	viral replication, inhibitor	A549-ACE2	–	IC50	3630 nM
Cc1cc(NC(=O)c2cc3c(=O)n4cccc(C)c4nc3n2C)ccc1Br	viral replication	Vero	1 µM	inhibition	74.7%
[2H]C([2H])(c1cc(F)c(F)cc1F)n1c(=O)n(Cc2ncn(C)n2)c(=O)[nH]/c1=N\c1cc2cn(C)nc2cc1Cl	viral replication, inhibitor, qPCR	–	48 h	EC50	24 nM
Cc1cc2c(cc1C(=O)Oc1ccc(C(=O)O)cc1)C(C)(C)CCC2(C)C	viral replication, inhibitor	Vero C1008	1 µM	inhibition	49.8%
CN(CCc1ccc(Cl)c(Cl)c1)CCN1CCCC1	viral replication, inhibitor	A549-ACE2	–	IC50	1480 nM
CC(C)[C@H]1CC[C@H](C(=O)N[C@H](Cc2ccccc2)C(=O)O)CC1	viral replication, inhibitor	Huh-7	–	IC50	> 2000 nM
CCC(CC)COC(=O)[C@H](C)N[P@](=O)(OC[C@H]1O[C@@](C#N)(c2ccc3c(N)ncnn23)[C@H](O)[C@@H]1O)Oc1ccccc1	viral replication	Vero	10 nM	inhibition	53.8%
CCCCCN(C(=O)NC)c1ccc2nc(CCCC)n(Cc3ccc(NC(=O)c4c(Cl)ccc(Cl)c4C(=O)O)cc3)c2c1	viral replication, inhibitor	Vero C1008	1 µM	inhibition	44.5%
CCc1ccc(NC(=O)c2cc3c(=O)n4ccccc4nc3n2C)cc1	viral replication	Vero	1 nM	inhibition	4.08%
O=C(/C=C/c1ccc(O)c(O)c1/C=C/c1ccc(O)c(O)c1)O[C@H](Cc1ccc(O)c(O)c1)C(=O)O	cytopathic effect, inhibitor	Vero C1008	0.7812 µM	inhibition	0%
CCCN(CCC)c1cc(C)nc2c(-c3cnc(N(C)C)cc3C)c(C)nn12	viral replication, inhibitor	Vero C1008	1 µM	inhibition	60%
CC(C)/N=c1\cc2n(-c3ccc(Cl)cc3)c3ccccc3nc-2cc1Nc1ccc(Cl)cc1	viral replication, inhibitor	Huh-7	–	IC50	85 nM

SMILES	assay	system	conditions	measurement	result
Cn1c(C(=O)Nc2ccc(Cl)cc2)cc2c(=O)n3ccccc3nc21	viral replication	Vero	10 µM	inhibition	91.8%
CC(C)=CCc1c(O)ccc(C(=O)/C=C/c2ccc(O)cc2)c1O	cytopathic effect	Vero C1008	6.25 µM	inhibition	0%
Cn1cnc(Cn2c(=O)[nH]/c(=N\c3cc4cn(C)nc4cc3Cl)n(Cc3cc(F)c(F)cc3F)c2=O)n1	viral replication, inhibitor, qPCR	–	48 h	EC50	23 nM
Cn1c(C(=O)Nc2ccc3c(c2)OCCO3)cc2c(=O)n3ccccc3nc21	viral replication	Vero	0.1 µM	inhibition	37.7%
CCCCCCCCCCCCCCCCCCOC[C@H](COP(=O)(O)OC[C@H]1O[C@@](C#N)(c2ccc3c(N)ncnn23)[C@H](O)[C@@H]1O)OCc1ccccc1	viral replication, inhibitor, qPCR	Vero C1008	–	EC50	140 nM
Cc1cccn2c(=O)c3cc(C(=O)Nc4ccc(N(C)C)cc4)n(C)c3nc12	viral replication	Vero	10 nM	inhibition	7.3%
COc1ccc(C[C@@H]2c3cc(Oc4cc(C[C@@H]5c6cc(O)c(OC)cc6CCN5C)ccc4O)c(OC)cc3CCN2C)cc1	cytopathic effect	Vero C1008	12.5 µM	inhibition	0%
CCCCCCCCCCCCCCCCCCOCCOP(=O)(O)OC[C@H]1O[C@@](C#N)(c2ccc3c(N)ncnn23)[C@H](O)[C@@H]1O	viral replication, inhibitor, qPCR	Vero C1008	48 h	EC90	330 nM
N[C@@H](Cc1cc(I)c(Oc2cc(I)c(O)c(I)c2)c(I)c1)C(=O)O	plaque formation, inhibitor	Vero C1008	–	EC50	7000 nM
CN(C)CCCN1c2ccccc2Sc2ccc(Cl)cc21	viral replication	Vero C1008	–	IC50	282 nM
O=C(Nc1ccccc1F)c1cc2c(=O)n3ccccc3nc2n1Cc1ccccc1	viral replication	Vero	1 nM	inhibition	12.3%
CCN(CCO)CCCC(C)Nc1ccnc2cc(Cl)ccc12 (stereo not shown)	viral replication, inhibitor	Huh-7	–	IC50	> 2000 nM
CCCCCCCCCCCCCCCCOCCCOP(=O)(O)OC[C@H]1O[C@@](C#N)(c2ccc3c(N)ncnn23)[C@H](O)[C@@H]1O	viral replication, inhibitor, qPCR	Vero C1008	–	EC50	630 nM
CN(Cc1cc(Br)cc(Br)c1N)C1CCCCC1	viral replication	Vero C1008	–	IC50	2820 nM
O=C(O[C@@H]1Cc2c(O)cc(O)cc2O[C@@H]1c1cc(O)c(O)c(O)c1)c1cc(O)c(O)c(O)c1	cytopathic effect	Vero C1008	1.562 µM	inhibition	0%
c1ccc([C@H]2CN3CCSC3=N2)cc1	viral replication, inhibitor	Huh-7	–	IC50	> 2000 nM
CN(CCCN1c2ccccc2CCc2ccccc21)CC(=O)c1ccc(Cl)cc1	viral replication, inhibitor	A549-ACE2	–	IC50	7760 nM
C=C[C@@](C)(/C=C/c1ccc(O)cc1)CCC=C(C)C	cytopathic effect	Vero C1008	3.125 µM	inhibition	0%
N#C[C@@]1(c2ccc3c(N)ncnn23)O[C@H](CO)[C@@H](O)[C@H]1O	viral replication, inhibitor, qPCR	Vero C1008	48 h	EC90	770 nM
CCN(CC)CCCC(C)Nc1ccnc2cc(Cl)ccc12 (stereo not shown)	viral replication, inhibitor	A549-ACE2	–	IC50	912 nM
